Measured values taken from ChEMBL document CHEMBL1155540, “The discovery and SAR of indoline-3-carboxamides--a new series of 5-HT6 antagonists” (Bioorg Med Chem Lett, 2010).

Tests used:
[1] = Permeability from apical to basolateral side of the human Caco-2 membrane; type: ADME, cell-based; conditions: read-out: permeability
Homo sapiens = species: Homo sapiens; test: Plasma protein binding in human; conditions: read-out: PPB (converted)
[2] = Plasma protein binding in rat; conditions: read-out: PPB (converted)
[3] = Oral bioavailability in Wistar rat at 10 mg/kg; type: ADME, organism-based; conditions: in vivo
How it was run: (§1)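 Male Wistar rats dosed 1 mg/kg iv or 10 mg/kg po; vehicle 5% DMA / 95% saline. Plasma pharmacokinetic parameters derived and given as mean with SD.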

Hepatocyte [4] = test: Intrinsic clearance in rat hepatocytes; type: ADME, cell-based, Liver
[5] = Elimination half life in Wistar rat at 1 mg/kg, iv; type: ADME, organism-based; design: dose 1 mg/kg, route intravenous; conditions: in vivo, read-out: beta t1/2 (converted); how it was run: as §1
[6] = Permeability from basolateral to apical side of the human Caco-2 membrane; type: ADME, cell-based; conditions: read-out: permeability
[7] = Intrinsic clearance in human liver microsome measured per mg of protein; type: ADME; conditions: liver microsomes
Hepatocyte [8] = test: Intrinsic clearance in human hepatocytes; type: ADME, cell-based, Liver
[9] = Intrinsic clearance in rat liver microsome measured per mg of protein; type: ADME; conditions: liver microsomes
[10] = Volume of distribution at steady state in Wistar rat at 1 mg/kg, iv; type: ADME, organism-based; design: dose 1 mg/kg, route intravenous; conditions: in vivo, read-out: Vdss; how it was run: as §1
[11] = target: Voltage-gated inwardly rectifying potassium channel KCNH2 (Homo sapiens, UniProt Q12809); test: Displacement of [3H]dofetolide from human ERG channel in HEK293 cells; type: cell-based
Voltage-gated inwardly rectifying potassium channel KCNH2, sequence (Q12809 whole entry): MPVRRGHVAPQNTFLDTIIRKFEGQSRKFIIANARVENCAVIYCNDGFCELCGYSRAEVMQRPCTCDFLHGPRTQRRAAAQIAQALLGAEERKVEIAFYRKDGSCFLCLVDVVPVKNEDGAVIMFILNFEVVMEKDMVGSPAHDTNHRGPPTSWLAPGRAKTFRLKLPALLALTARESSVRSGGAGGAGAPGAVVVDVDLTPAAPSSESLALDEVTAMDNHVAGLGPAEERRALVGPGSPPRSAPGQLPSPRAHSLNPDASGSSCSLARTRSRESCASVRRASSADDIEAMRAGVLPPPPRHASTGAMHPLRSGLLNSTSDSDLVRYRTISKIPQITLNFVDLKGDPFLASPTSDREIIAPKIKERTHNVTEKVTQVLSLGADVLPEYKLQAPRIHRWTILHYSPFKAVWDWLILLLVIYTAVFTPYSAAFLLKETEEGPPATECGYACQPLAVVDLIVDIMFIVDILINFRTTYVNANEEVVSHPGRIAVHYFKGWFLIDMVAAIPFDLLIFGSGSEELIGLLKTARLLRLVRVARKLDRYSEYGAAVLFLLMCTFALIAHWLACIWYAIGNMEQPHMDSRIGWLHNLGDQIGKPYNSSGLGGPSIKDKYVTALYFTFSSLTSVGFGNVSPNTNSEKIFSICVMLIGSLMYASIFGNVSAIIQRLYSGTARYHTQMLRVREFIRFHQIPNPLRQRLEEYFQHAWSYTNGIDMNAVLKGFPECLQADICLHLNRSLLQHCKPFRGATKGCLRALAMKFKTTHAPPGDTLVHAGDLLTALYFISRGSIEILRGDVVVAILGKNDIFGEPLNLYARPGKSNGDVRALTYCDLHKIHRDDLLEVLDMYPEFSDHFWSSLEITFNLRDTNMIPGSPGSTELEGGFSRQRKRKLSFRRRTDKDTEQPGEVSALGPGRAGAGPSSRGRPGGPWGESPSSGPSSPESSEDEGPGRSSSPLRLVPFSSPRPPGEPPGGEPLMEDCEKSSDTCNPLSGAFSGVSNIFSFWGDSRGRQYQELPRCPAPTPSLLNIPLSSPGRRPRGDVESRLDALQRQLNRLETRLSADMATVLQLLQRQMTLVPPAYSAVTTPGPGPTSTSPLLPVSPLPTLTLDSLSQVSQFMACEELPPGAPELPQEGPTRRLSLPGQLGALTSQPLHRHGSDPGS
How it was run: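 Affinity for cardiac K+ channel determined by displacement of tritiated dofetolide in membrane homogenate from HEK-293 cells expressing hERG channel; reported as pKi.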

[12] = Clearance in Wistar rat at 1 mg/kg, iv; type: ADME, organism-based; design: dose 1 mg/kg, route intravenous; conditions: in vivo; how it was run: as §1
[13] = target: 5-hydroxytryptamine receptor 6 (Homo sapiens, UniProt P50406); test: Displacement of [3H]LSD from human 5HT6 receptor expressed in CHO cells
5-hydroxytryptamine receptor 6, sequence (P50406 whole entry): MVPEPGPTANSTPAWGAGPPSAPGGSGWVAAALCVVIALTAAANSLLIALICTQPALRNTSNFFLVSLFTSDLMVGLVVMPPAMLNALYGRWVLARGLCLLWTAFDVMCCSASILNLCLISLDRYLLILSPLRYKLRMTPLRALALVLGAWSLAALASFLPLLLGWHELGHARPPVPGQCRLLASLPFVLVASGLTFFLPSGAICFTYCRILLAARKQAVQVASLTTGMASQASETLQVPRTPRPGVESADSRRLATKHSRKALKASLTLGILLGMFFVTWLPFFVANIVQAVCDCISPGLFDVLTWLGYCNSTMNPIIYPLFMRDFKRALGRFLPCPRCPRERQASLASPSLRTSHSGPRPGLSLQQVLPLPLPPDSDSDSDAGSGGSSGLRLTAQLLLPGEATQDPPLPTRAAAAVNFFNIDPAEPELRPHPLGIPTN

`COc1ccc(S(=O)(=O)N2C[C@H](C(=O)N3CCCNCC3)c3ccccc32)c2ccccc12` gave a Papp A→B [1] of less than 2.2 ×10⁻⁶ cm/s, a fraction unbound (Homo sapiens) of 0.006 and a fraction unbound [2] of 0.029. It also gave a bioavailability [3] of 23.5%, a CL (Hepatocyte [4]) of 11 µL/min and a half-life [5] of 1.9 h. For the same molecule, the Papp B→A [6] was 4.7 ×10⁻⁶ cm/s, the microsomal CLint [7] was 69 µL/min/mg and the CL (Hepatocyte [8]) was 7 µL/min. For the same molecule, the microsomal CLint [9] was 105 µL/min/mg, the Vd [10] was 1.9 L/kg and the Ki [11] was 1260 nM. For the same molecule, the clearance [12] was 16.5 mL/min/kg.
With `COc1ccc(S(=O)(=O)N2CC(C(=O)NCCCn3ccnc3)c3ccccc32)c2ccccc12` (racemic) the Ki [13] was 79.4 nM.
Work on `CN1CCC(N(C)C(=O)C2CN(S(=O)(=O)c3cccc4c(Cl)cccc34)c3ccccc32)CC1` (racemic) yielded a Ki [13] of 5.01 nM.
With `CN1CCC(N(C)C(=O)C2CN(S(=O)(=O)c3cccc4ccccc34)c3ccccc32)CC1` (racemic) the Ki [13] was 31.6 nM.
Molecule `COc1ccc(S(=O)(=O)N2CC(C(=O)NC3CC4CCC(C3)N4C)c3ccccc32)c2ccccc12` (racemic) has a Ki [13] of 31.6 nM.
For `CN1CCC(N(C)C(=O)C2CN(S(=O)(=O)c3cccc4nsnc34)c3ccccc32)CC1` (racemic), the Ki [13] was 126 nM.
For `Cc1c(S(=O)(=O)N2CC(C(=O)N(C)C3CCN(C)CC3)c3ccccc32)sc2ccc(Cl)cc12` (racemic), the Ki [13] was 63.1 nM.
`CN1CCC(N(C)C(=O)C2CN(S(=O)(=O)c3cccs3)c3ccccc32)CC1` (racemic) showed a Ki [13] of 316 nM.
In the case of `CN1CCC(N(C)C(=O)C2CN(S(=O)(=O)c3ccccc3)c3ccccc32)CC1` (racemic), the Ki [13] is reported as 316 nM.
Molecule `COc1ccc(S(=O)(=O)N2CC(C(=O)N(C)C3CCN(C)CC3)c3ccccc32)c2ccccc12` (racemic) has a Ki [13] of 7.94 nM.
`COc1ccc(S(=O)(=O)N2CC(C(=O)NCCCN3CCOCC3)c3ccccc32)c2ccccc12` (racemic) showed a Ki [13] of 31.6 nM.
For `CN1CCC(N(C)C(=O)C2CN(S(=O)(=O)c3cccc(C(F)(F)F)c3)c3ccccc32)CC1` (racemic), the Ki [13] was 25.1 nM.
For `COc1ccc(S(=O)(=O)N2CC(C(=O)N(C)C3CCN(C)CC3)c3ccccc32)c(C)c1C` (racemic), the Ki [13] was 100 nM.
`CN1CCC(N(C)C(=O)C2CN(S(=O)(=O)c3ccc(C(F)(F)F)cc3)c3ccccc32)CC1` (racemic) gave a Ki [13] of 25.1 nM.
With `COc1cc(C)c(S(=O)(=O)N2CC(C(=O)N(C)C3CCN(C)CC3)c3ccccc32)c(C)c1C` (racemic) the Ki [13] was 100 nM.
Molecule `COc1ccc(S(=O)(=O)N2CC(C(=O)N3CCCNCC3)c3ccccc32)c2ccccc12` (racemic) has a Ki [13] of 1.26 nM.
For `CCN(CC)CCNC(=O)C1CN(S(=O)(=O)c2ccc(OC)c3ccccc23)c2ccccc21` (racemic), the Ki [13] was 20 nM.
Work on `CCN(CC)CCCNC(=O)C1CN(S(=O)(=O)c2ccc(OC)c3ccccc23)c2ccccc21` (racemic) yielded a Ki [13] of 79.4 nM.
Work on `CN1CCC(N(C)C(=O)C2CN(S(=O)(=O)c3ccc(-c4ccccc4)cc3)c3ccccc32)CC1` (racemic) yielded a Ki [13] of 126 nM.
In the case of `CN1CCC(N(C)C(=O)C2CN(S(=O)(=O)c3cccc(-c4ccccc4)c3)c3ccccc32)CC1` (racemic), the Ki [13] is reported as 31.6 nM.
`COc1cccc(N2CCN(C(=O)C3CN(S(=O)(=O)c4ccc(OC)c5ccccc45)c4ccccc43)CC2)c1` (racemic) gave a Ki [13] of 63.1 nM.
For `CN1CCC(N(C)C(=O)C2CN(S(=O)(=O)c3ccc4ccccc4c3)c3ccccc32)CC1` (racemic), the Ki [13] was 25.1 nM.
With `CN1CCC(N(C)C(=O)C2CN(S(=O)(=O)c3ccc4c(c3)OCCO4)c3ccccc32)CC1` (racemic) the Ki [13] was 50.1 nM.
Molecule `Cc1cnc2c(S(=O)(=O)N3CC(C(=O)N(C)C4CCN(C)CC4)c4ccccc43)cccc2c1` (racemic) has a Ki [13] of 316 nM.
`COc1ccc(S(=O)(=O)N2CC(C(=O)N3CC(N)C3)c3ccccc32)c2ccccc12` (racemic) gave a Ki [13] of 158 nM.
With `COc1ccc(S(=O)(=O)N2CC(C(=O)N3CC(CN)C3)c3ccccc32)c2ccccc12` (racemic) the Ki [13] was 79.4 nM.
For `COc1ccc(S(=O)(=O)N2CC(C(=O)N3CCNCC3)c3ccccc32)c2ccccc12` (racemic), the Ki [13] was 7.94 nM.
With `COc1ccc(S(=O)(=O)N2CC(C(=O)NC3CCN(C)CC3)c3ccccc32)c2ccccc12` (racemic) the Ki [13] was 25.1 nM.
Molecule `COc1ccc(S(=O)(=O)N2CC(C(=O)NC3CCN(Cc4ccccc4)CC3)c3ccccc32)c2ccccc12` (racemic) has a Ki [13] of 50.1 nM.
`CN1CCC(N(C)C(=O)C2CN(S(=O)(=O)c3ccc(OC(F)(F)F)cc3)c3ccccc32)CC1` (racemic) showed a Ki [13] of 20 nM.
